Measurements collected from several papers.
Compare with care: the assays were run in different laboratories.
Cell line: HepG2
Read-out: cell growth or viability

The inhibition of `Cc1cc(=O)oc2ccc(-c3cc(-c4ccc(Br)cc4)nc(N)n3)c(O)c12` is reported as 0% (MTT; 2 µg/mL; 72 h).
For `CCOc1ccc(/C=C2\SC(=S)N(CC(=O)Nc3ccccc3)C2=O)cc1`, the inhibition was 34.3% (MTT; 10 µM).
With `Cc1cc(Nc2ccc(C(=O)N/N=C/C3CCCCC3)cc2)c2cccc(O)c2n1` the inhibition was 45.4% (MTT; 20 µM).
The inhibition of `O=C(CN1C(=O)/C(=C/c2ccc(C(F)(F)F)cc2)SC1=S)Nc1ccccc1` is reported as 11.2% (MTT; 10 µM).
`CCCCCCCCCCCCCCCCOP(=O)([O-])OCC[N+](C)(C)C` gave an inhibition of 37.9% (MTS; 20 µM; 24 h).
`O=C(CN1C(=O)/C(=C/c2cccc(F)c2)SC1=S)Nc1ccccc1` gave an inhibition of 7.27% (MTT; 10 µM).
The inhibition of `Cc1cccc(/C=N/NC(=O)c2ccc(Nc3cc(C)nc4c(O)cccc34)cc2)n1` is reported as 45.4% (MTT; 20 µM).
`CCOC(=O)c1c(C)ncn1CC(c1cn(C)c2ccc([N+](=O)[O-])cc12)c1cn(C)c2ccc([N+](=O)[O-])cc12` gave an inhibition of 10.2% (MTS; 20 µM; 24 h).
The inhibition of `Cc1ccc(-c2cc(-c3ccc4oc(=O)cc(C)c4c3O)nc(N)n2)cc1` is reported as 0% (MTT; 2 µg/mL; 72 h).
`COc1ccc(/C=N/NC(=O)c2ccc(Nc3cc(C)nc4c(O)cccc34)cc2)cc1O` has an inhibition of 34.6% (MTT; 20 µM).
`Cc1cc(=O)oc2ccc(-c3cc(-c4cccs4)nc(N)n3)c(O)c12` gave an inhibition of 14% (MTT; 32 µg/mL; 72 h).
`O=C(CN1C(=O)/C(=C/c2ccc(Cl)cc2Cl)SC1=S)Nc1ccccc1` gave an inhibition of 8.03% (MTT; 10 µM).
The inhibition of `Cc1cc(Nc2ccc(C(=O)N/N=C/c3ccnc(Cl)c3)cc2)c2cccc(O)c2n1` is reported as 42.4% (MTT; 20 µM).
The inhibition of `Cc1cc(=O)oc2ccc(-c3cc(-c4cccc(Cl)c4)nc(N)n3)c(O)c12` is reported as 0% (MTT; 8 µg/mL; 72 h).
`Cc1cc(Nc2ccc(C(=O)N/N=C/c3ccc[nH]3)cc2)c2cccc(O)c2n1` gave an inhibition of 43.9% (MTT; 20 µM).
`O=C(CN1C(=O)/C(=C/c2cccs2)SC1=S)Nc1ccccc1` gave an inhibition of 11.8% (MTT; 10 µM).
For `Cc1cc(Nc2ccc(C(=O)N/N=C/c3cccc(Oc4ccccc4)c3)cc2)c2cccc(O)c2n1`, the inhibition was 51.7% (MTT; 20 µM).
For `O=C(CN1C(=O)/C(=C/c2ccc(Cl)cc2)SC1=S)Nc1ccccc1`, the inhibition was 21.2% (MTT; 10 µM).
